Our source for the IC50 values is ChEMBL document CHEMBL1142135, “Multidrug resistance conferred by novel DNA polymerase mutations in human cytomegalovirus isolates” (Antimicrob Agents Chemother, 2007).

As a reminder, the IC50 is the concentration needed to halve the response being measured. A high value points to weaker potency in that assay.

What all share (format): functional, organism-based
The test system of experiment [1] is Human betaherpesvirus 5. Nature of the experiment: Antiviral activity against Human CMV Towne in MRC5 cells by PRA. Conditions: Human betaherpesvirus 5, Towne. A digest of the protocol: (§1)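 Plaque reduction in human lung MRC-5 fibroblasts, 80 to 100% confluent, infected with 50 PFU cell-free virus. Plates centrifuged 600 × g for 30 min, then 1 h at 37°C, 5% CO2. Inoculum removed; grown in duplicate with 0.625–160 μM GCV, 6.25–1,600 μM FOS or 0.0625–16 μM CDV in 0.8% carboxymethyl cellulose medium. Plaques counted at 7 days for IC50. Repeated 8–11 times; mean and SD.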

Experiment [2] deals with Human betaherpesvirus 5. Nature of the experiment: Antiviral activity against Human CMV T2287 in MRC5 cells by PRA. To be noted: Human betaherpesvirus 5, T2287, MRC5. Put shortly:
as §1

Experiment [3] relates to Human betaherpesvirus 5. Kind of experiment: Antiviral activity against Human CMV T2233 in HFF cells by SEAP assay. Conditions: Human betaherpesvirus 5, T2233, HFF. Put shortly:
(§2)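 Cell-free stocks of AD169-derived recombinant viruses were inoculated at MOI 0.01 to 0.03 onto human foreskin fibroblasts. Cultures were grown without drug or with twofold increasing concentrations of GCV, FOS or CDV for 7 days. Supernatant SEAP activity was then measured. IC50 was derived by linear regression. Values are means and standard deviations of 7 to 23 replicate experiments.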

In experiment [4] the test system is Human betaherpesvirus 5. Kind of experiment: Antiviral activity against Human CMV T2211 in HFF cells by SEAP assay. To be noted: Human betaherpesvirus 5, T2211, HFF. Put shortly:
as §2

For experiment [5], the system named is Human betaherpesvirus 5. Kind of experiment: Antiviral activity against Human CMV T2311 in HFF cells by PRA. To be noted: Human betaherpesvirus 5, T2311, HFF.
Experiment [6] has as its system Human betaherpesvirus 5. Nature of the experiment: Antiviral activity against Human CMV T2296 in MRC5 cells by PRA. To be noted: Human betaherpesvirus 5, T2296, MRC5. A digest of the protocol:
as §1

Experiment [7] has as its system Human betaherpesvirus 5. Nature of the experiment: Antiviral activity against Human CMV T2293 in HFF cells by PRA. To be noted: Human betaherpesvirus 5, T2293, HFF.
For experiment [8], the system named is Human betaherpesvirus 5. Nature of the experiment: Antiviral activity against Human CMV T2291 in HFF cells by SEAP assay. Conditions: Human betaherpesvirus 5, T2291, HFF. Put shortly:
as §2

Experiment [9] concerns Human betaherpesvirus 5. Kind of experiment: Antiviral activity against Human CMV T2311 in HFF cells by SEAP assay. To be noted: Human betaherpesvirus 5, T2311, HFF. A digest of the protocol: as §2
For experiment [10], the system named is Human betaherpesvirus 5. Nature of the experiment: Antiviral activity against Human CMV T2291 in HFF cells by PRA. To be noted: Human betaherpesvirus 5, T2291, HFF.
For experiment [11], the system named is Human betaherpesvirus 5. Nature of the experiment: Antiviral activity against Human CMV T2241 in HFF cells by SEAP assay. Conditions: Human betaherpesvirus 5, T2241, HFF. Put shortly: as §2
The subject of experiment [12] is Human betaherpesvirus 5. Kind of experiment: Antiviral activity against Human CMV T2293 in HFF cells by SEAP assay. Conditions: Human betaherpesvirus 5, T2293, HFF. Put shortly:
as §2

For experiment [13], the system named is Human betaherpesvirus 5. Kind of experiment: Antiviral activity against Human CMV AD169 in HFF cells by PRA. Conditions: Human betaherpesvirus 5, AD169, HFF.

Consider `Nc1ccn(C[C@@H](CO)OCP(=O)(O)O)c(=O)n1` [CIDOFOVIR], for which the 50% inhibitory concentration (IC50) in experiment [1] was 0.3 µM; in experiment [2], 1.8 µM; in experiment [3], 0.3 µM; in experiment [4], 0.2 µM; in experiment [5], 8.9 µM; in experiment [6], 0.6 µM. Further, the half-inhibitory concentration (IC50) in [7] turned out to be 4.9 µM; in experiment [8], 0.7 µM; in [9], 4.7 µM; in [10], 3.3 µM; in [11], 0.3 µM; in experiment [12], 5.2 µM. For the same compound, in experiment [13], it took 0.9 µM to reach half-maximal inhibition (IC50).
On to `O=C(O)P(=O)(O)O` [FOSCARNET], for which the IC50 in experiment [1] was found to be 62.8 µM; in experiment [2], 486 µM; in [3] it was 45 µM; in [4] it was 41 µM; in experiment [5], 732 µM; in [6], 63.4 µM. Moreover, the IC50 in experiment [7] is 122 µM; in experiment [8] it was 274 µM; in experiment [9] it was 308 µM; in experiment [10] it was 431 µM; in [11], 42 µM; in experiment [12], 32 µM. Moreover, the IC50 in experiment [13] worked out at 78 µM.
Consider `Nc1nc2c(ncn2COC(CO)CO)c(=O)[nH]1` [GANCICLOVIR], for which the IC50 in experiment [1] was determined as 4.9 µM; in experiment [2], 30.1 µM; in experiment [3], 1.4 µM; in experiment [5], 12.4 µM; in experiment [6], 5.4 µM; in experiment [7] it was 10 µM. Also, the IC50 in [8] worked out at 7.1 µM; in [9], 30.2 µM; in [10], 4.1 µM; in experiment [11], 1.4 µM; in experiment [12], 5.6 µM; in experiment [13], 1.9 µM.
